Rtt109 Vps75 – inhibitors of Candida albicans Rtt109/Vps75 histone acetyltransferase. inhibition, % at 34.9 µM. purified Rtt109/Vps75, ThioGlo CoA-SH fluorescence, 4 h. 330,000 tested, 0.16% active. Q5AAJ8. AID 540336;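 active = inhibition of at least 50% in every replicate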
CAL PDZ FP-1 – CAL PDZ (human) peptide binding inhibition | 300,000 tested, 0.92% active | inhibition, % at 24.9 µM | Q9HD26 | purified CAL PDZ, TMR-peptide fluorescence polarization, 1 h;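 active = mean inhibition of at least 30% with at least half of replicates also reaching 30%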
CAL PDZ FP-2 – inhibitors of human CAL PDZ peptide binding; purified CAL PDZ, TMR-peptide fluorescence polarization, 1 h; inhibition, % at 20 µM; 330,000 tested, 0.02% active;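 active = highest replicate inhibition of at least 40%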
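Test system: tagged CAL PDZ domain / Buffer or medium: sodium phosphate/NaCl buffer pH 7.4 with TCEP, IgG, Thesit / Reagent: TMR-labelled reporter peptide T*-PRC34 bound in PDZ groove / Compound dosing: single point, 20 µM / Schedule: 1 h incubation at room temperature before polarization reading / Technique: fluorescence polarization (mP) / Benchmarks: unlabelled peptide, DMSO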
CDK5 p35 inh – blocks human CDK5/p35 kinase activity; Recombinant CDK5/p35, ADP-Glo luminescence, 60 min; Q00535+Q15078; 330,000 tested, 0.01% active; inhibition, % at 10 µM;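 active = highest replicate inhibition of at least 50% and at least 75% of replicates reaching 50%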
DYRK1A inh – Dyrk1A (rat) kinase inhibition. Q63470. ADP-Glo luminescence, NFATc1 peptide. inhibition, % at 12.5 µM. 310,000 tested, 0.43% active; in the data active = inhibition above about 50%
dFosB act – mouse delta FosB homodimer activation; P13346; AID 493131; activation, % at 25 µM; purified delta FosB, TAMRA-CDK5 oligo fluorescence polarization; percent of positive-control signal above neutral wells; 340,000 tested, 0.99% active;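 active = mean activation above about 17%, with every replicate also reaching it, limit read from the data, passing the limit was not always enough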
Target sequence (P13346 whole entry, looked up): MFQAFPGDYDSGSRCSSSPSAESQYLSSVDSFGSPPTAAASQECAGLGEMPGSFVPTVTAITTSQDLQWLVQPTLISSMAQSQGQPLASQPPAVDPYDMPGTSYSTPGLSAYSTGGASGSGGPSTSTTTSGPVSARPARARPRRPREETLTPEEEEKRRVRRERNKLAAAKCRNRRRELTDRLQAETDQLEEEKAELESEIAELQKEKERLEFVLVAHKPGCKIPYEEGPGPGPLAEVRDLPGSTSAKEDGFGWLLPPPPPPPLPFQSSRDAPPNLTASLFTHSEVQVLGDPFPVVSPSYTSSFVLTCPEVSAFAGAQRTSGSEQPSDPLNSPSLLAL
ADP-Glo artifact – ADP-Glo luciferase interference, Dyrk1A counter-screen. AC50, µM (top dose mostly 12 µM). shares compounds with DYRK1A inh. ADP-Glo luciferase artifact assay, no Dyrk1A, luminescence. 1,300 tested, under 10 active;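 active = fitted half-maximal dose AC50 no more than ten times the top valid tested dose, with luminescence dropping as dose rises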
Of the large screens only hits and unclear results are named; the others gave an inactive call (follow-up assays come after a bar, where shown). This is a sample that favours compounds with a hit; in the whole collection about 2.2% have one here.

COc1c(O)ccc(/C=C(\C#N)c2nc3ccccc3[nH]2)c1[N+](=O)[O-]	DYRK1A inh 72.5 (no result: CDK5 p35 inh) | ADP-Glo artifact inactive
COCCn1c(SCC(=O)Nc2sc(C)c(C)c2C#N)nnc1-c1ccc(OC)cc1	none
O=C(Cn1cc(COc2ccccc2C(F)(F)F)nn1)c1ccc(O)cc1	DYRK1A inh 50.8 | ADP-Glo artifact inactive
COc1ccc(NC(=O)c2cc([N+](=O)[O-])ccc2NC(=O)CNCc2ccccn2)c(OC)c1	none
CCOc1ccc(NC(=O)[C@@H](NC(=O)OCc2ccccc2)[C@@H](C)CC)cc1	none
O=C(CC(SCCO)c1ccc2c(c1)OCO2)c1ccco1 (stereo not given)	DYRK1A inh 83.7 | ADP-Glo artifact inactive
COc1ccc(C(=O)OCC(=O)Nc2cccc(S(=O)(=O)NC3=NCCCCC3)c2)cc1[N+](=O)[O-]	none
O=C(CSc1nnc(-c2ccncc2)o1)Nc1ccccc1C(F)(F)F	none
Cn1nc(-c2ccc3c(c2)OCCO3)c2ccccc2c1=O	none
CCN(CC)CCNC(=O)c1cc2c(=O)n(C)c3ccccc3c2n1C	DYRK1A inh 58 (no result: CAL PDZ FP-1) | ADP-Glo artifact inactive
Oc1cc(-c2ccncc2)cc2cccnc12	DYRK1A inh 76.3 | ADP-Glo artifact inactive
COC(=O)c1cccc2c1-c1ccccc1/C2=N/O	DYRK1A inh 57.5 | ADP-Glo artifact inactive
CCOC(=O)C1(Cc2ccccc2)CCCCCC1=O (stereo not given)	none (no result: DYRK1A inh)
COc1ccccc1CNC(=O)[C@H](C)NC(=O)C1CCN(C(=O)[C@@H]2CCCN2C(=O)OC(C)(C)C)CC1	none
CCCCCCCC(=O)NNC(=O)CC(=O)Nc1ccccc1C(=O)O	none
CC(C)C[C@@H](CNCC(=O)[C@H](C)NC(=O)c1[nH]cnc1C(=O)N[C@@H](C)CN)NC(=O)c1nc[nH]c1C(=O)N[C@@H](CC(=O)O)C(=O)O	none
Cc1ccc2c(C)cc[n+](CCCS(=O)(=O)[O-])c2c1	none
Cc1ccc2nc(/C(C#N)=C\c3cc(O)ccc3[N+](=O)[O-])[nH]c2c1	DYRK1A inh 76.9 | ADP-Glo artifact inactive
C=CCn1cnc2c(c1=O)c1nc3ccccc3nc1n2/N=C/c1cc(OC)c(OC)c(OC)c1	none
CC(=O)c1ccc(Nc2ccc(-c3ccccc3C)nn2)cc1	none
CC1CCCN(C(=O)C(Cc2ccccc2)n2cccc2)C1 (stereo not given)	none
O=C(c1ccc2c(c1)OCCCO2)N1CCCCC1	DYRK1A inh 59.2 (no result: CAL PDZ FP-1) | ADP-Glo artifact inactive
Cc1cc(NC(=O)C(C)SCC(=O)Nc2cc(Cl)ccc2N2CCN(C)CC2)no1 (stereo not given)	none
O=C(N/C(=C\c1ccco1)C(=O)N1CCOCC1)c1ccccc1Cl	none
CN1CCN(CCNC(=O)c2cc3c(=O)n(C)c4ccccc4c3n2C)CC1	DYRK1A inh 57 (no result: CAL PDZ FP-1) | ADP-Glo artifact inactive
Cn1c(C(=O)NC2CC2)cc2c(=O)n(C)c3ccccc3c21	DYRK1A inh 54 | ADP-Glo artifact inactive
COc1ccc2c(Cl)c(C(N)=O)sc2c1	DYRK1A inh 84 (no result: CAL PDZ FP-2) | ADP-Glo artifact inactive
Oc1c(Cl)c(Cl)c2ncccc2c1Cl	DYRK1A inh 55.1 | ADP-Glo artifact inactive
